Measured values collected from several papers.
Protocols differ between the studies behind these lines. Converted amounts (≈) assume the structure as drawn.
Organism: Streptococcus pneumoniae
Observed: microbial growth

| Structure (SMILES) | method | strain | time | MIC [µg/mL] |
| --- | --- | --- | --- | --- |
| COc1cc(Cc2cnc(N)nc2N)cc(OC)c1OC | broth dilution | – | 24 h | 0.25 (≈ 0.861 µM) |
| CN(C)c1cc(NC(=O)CNC(C)(C)C)c(O)c2c1C[C@H]1C[C@H]3[C@H](N(C)C)C(O)=C(C(N)=O)C(=O)[C@@]3(O)C(O)=C1C2=O | – | 157E | – | < 0.06 |
| CN(C)[C@@H]1C(O)=C(C(N)=O)C(=O)[C@@]2(O)C(O)=C3C(=O)c4c(cc5cc(N)ccc5c4O)C[C@H]3C[C@@H]12 | broth dilution | ATCC49619 | – | 1 (≈ 2.09 µM) |
| O=C1NC(=S)N/C1=C\c1ccc(-c2ccc(N(c3ccccc3)c3ccccc3)cc2)cc1 | broth dilution | ATCC49619 | – | > 1000 |
| CN(C)[C@@H]1C(O)=C(C(N)=O)C(=O)[C@@]2(O)C(O)=C3C(=O)c4c(cc5ccc(-c6ccccc6)cc5c4O)C[C@H]3C[C@@H]12 | broth dilution | ATCC49619 | – | 32 (≈ 59.2 µM) |
| O=C1NC(=S)S/C1=C\c1ccc(-c2ccc(N(c3ccccc3)c3ccccc3)cc2)cc1 | broth dilution | ATCC49619 | – | 1000 (≈ 2150 µM) |
| C[C@@H](O)[C@H]1C(=O)N2C(C(=O)O)=C(S[C@@H]3CN[C@H](C(=O)N(C)C)C3)[C@H](C)[C@H]12 | broth dilution | ATCC49619 | – | 0.25 (≈ 0.652 µM) |
| CN(C)[C@@H]1C(O)=C(C(N)=O)C(=O)[C@@]2(O)C(O)=C3C(=O)c4c(cc5ccc(CN6CC(C#N)C6)cc5c4O)C[C@H]3C[C@@H]12 | broth dilution | ATCC49619 | – | 0.5 (≈ 0.895 µM) |
| O=[N+]([O-])c1ccc(O)c2ncccc12 | broth dilution | ATCC49619 | – | 8 (≈ 42.1 µM) |
| O=C1NC(=S)S/C1=C\c1ccc(-c2ccc(N(c3ccccc3)c3ccccc3)cc2)c2ccccc12 | broth dilution | ATCC49619 | – | 1000 (≈ 1940 µM) |
| CN(C)c1ccc(O)c2c1C[C@H]1C[C@H]3[C@H](N(C)C)C(O)=C(C(N)=O)C(=O)[C@@]3(O)C(O)=C1C2=O | – | 157E | – | < 0.06 |
| O=C(O)CN1C(=O)/C(=C/c2c3ccccc3c(-c3ccc(N(c4ccccc4)c4ccccc4)cc3)c3ccccc23)NC1=S | broth dilution | ATCC49619 | – | > 1000 |
| O=c1[nH]cc(F)c(=O)[nH]1 | broth dilution | – | 24 h | 0.125 (≈ 0.961 µM) |
| N=C(N)NN=Cc1ccc(OC/C=C\COc2ccc(C=NNC(=N)N)cc2)cc1 | – | D39 | 16 h | ≤ 3 |
